# Only some compounds are listed: those with a hit (about 2.3% of all), similar ones and a draw of the others.
# Env fusion inh = inhibitors of HIV Env-mediated cell fusion. HeLa-JRFL Env/CEM21 cell fusion, luciferase. inhibition, % at 12.3 µM. 1.1% of 360,000 active;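 active = mean replicate inhibition score of at least 50 and every replicate individually at or above 50; inconclusive = only one of the two criteria met; inactive = mean below 50 and not all replicates reaching 50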
# N-glyco inh = blocks N-linked glycosylation in D54 reporter cells | AID 588692 | reporter increase, % at 12.5 µM | 0.23% of 360,000 active | D54 ERlucT glycosylation luciferase reporter, 24 h; percent of 100 nM tunicamycin response;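 active = mean luciferase reporter signal, scaled so untreated is 0 and the glycosylation-blocking control 100, at or above a set limit in every replicate; inconclusive = mean reaches the limit but not every replicate does; inactive = mean below the limit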;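 also: luciferase carries N-glycosylation sites so blocking glycosylation raises the light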
# Arr AP2 block = inhibitors of human beta-arrestin and AP2 interaction | FITC-arrestin peptide / GST-AP2 beads, flow cytometry; AP2 beta2 appendage carries R879A mutation | inhibition, % at 10 µM | 0.31% of 340,000 active | AID 504490;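 active = inhibition above a set limit, near 3 SD of compounds lacking own fluorescence, cut at about 54% in these data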
#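 Measured by: flow cytometry, FL1 (488/535 nm); Material: AP2 appendage R879A on GSH beads; Evaluation: percent response; Timing: pre-incubation 12 min, peptide binding 1 h, room temperature; Also added: 50 nM FITC-arrestin peptide; Medium: PBS with 0.05% Tween 20 and 0.1% BSA.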
# Rtt109 HAT inh = blocks Candida albicans Rtt109/Vps75 acetyltransferase activity. Q5AAJ8. purified Rtt109/Vps75, ThioGlo CoA-SH fluorescence, 4 h. inhibition, % at 34.9 µM. 0.16% of 330,000 active;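 active = inhibition of at least 50% in every replicate; inconclusive = best replicate reaches 50% inhibition but some replicates fall short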
# Target sequence (Q5AAJ8 whole entry, looked up): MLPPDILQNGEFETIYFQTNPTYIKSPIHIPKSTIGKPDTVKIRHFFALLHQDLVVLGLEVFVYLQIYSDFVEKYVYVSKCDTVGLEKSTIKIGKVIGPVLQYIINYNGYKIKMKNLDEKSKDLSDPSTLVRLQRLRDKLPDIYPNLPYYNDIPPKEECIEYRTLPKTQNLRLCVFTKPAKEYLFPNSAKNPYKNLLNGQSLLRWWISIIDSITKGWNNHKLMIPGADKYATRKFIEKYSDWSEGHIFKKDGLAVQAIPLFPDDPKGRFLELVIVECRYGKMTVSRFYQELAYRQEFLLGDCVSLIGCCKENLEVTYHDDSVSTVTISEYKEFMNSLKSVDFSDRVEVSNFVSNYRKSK
# PAX8 inh HTS = inhibitors of PAX8 transcriptional activity in RMG-I cells; RMG-I TPO-luciferase reporter, SteadyGlo, 24 h; inhibition, % at 12.6 µM; 1.2% of 360,000 active;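 active = mean replicate inhibition at least 60% with every replicate also reaching 60%; inconclusive = only one of the two criteria is met; inactive = mean below 60% and not all replicates reaching 60%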;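 also: luciferase light reporting Pax8 driven TPO promoter activity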
# PfHsp90 set2 = growth inhibition of yeast expressing Plasmodium Hsp90 | S. cerevisiae expressing PfHsp90, BacTiter-Glo ATP, 48 h; yeast lacking PDR1 and PDR3 efflux regulators | inhibition, % at 9.4 µM | 0.32% of 310,000 active | AID 504621;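 active = every replicate shows inhibition above about 80%, whatever the replicate mean, limit read from the data; inconclusive = mean inhibition reaches the set limit but some replicate falls short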
# A number is an active result; n = inactive; u = inconclusive; x = no result shown; [ ] = another dose, or the depositor's remark.
SMILES,Env fusion inh,N-glyco inh,Arr AP2 block,Rtt109 HAT inh,PAX8 inh HTS,PfHsp90 set2
COc1ccccc1NC(=O)N(C)C[C@@H]1Oc2ncc(Br)cc2C(=O)N([C@H](C)CO)C[C@H]1C,n,x,x,x,x,x
COc1ccc(CN(C)C[C@H]2OCCCC[C@H](C)Oc3ccc(NC(=O)Nc4cccc5ccccc45)cc3C(=O)N([C@@H](C)CO)C[C@H]2C)cc1,n,x,x,x,n,x
CNC[C@H](CC1CCCCC1)NC[C@H](CO)NCCc1cccc(C(F)(F)F)c1,n,n,n,n,72,n
CC(C)NC(=O)N(C)C[C@H]1Oc2ccc(NC(=O)c3ccncc3)cc2CC(=O)N([C@H](C)CO)C[C@H]1C,x,x,x,x,n,x
CN(C)C(=O)C[C@H]1CC[C@H]2[C@@H](COC[C@@H](O)CN2CC2CC2)O1,x,x,x,x,n,x
COC(=O)C1=C(C)N(Cc2cccc(C(F)(F)F)c2)C(=NCc2ccc(OC)cc2)NC1c1ccccc1 (centres undefined),55,x,x,x,n,x
Cc1noc(C)c1S(=O)(=O)Nc1ccc2c(c1)C(=O)N([C@H](C)CO)C[C@H](C)[C@H](CN(C)Cc1ccc(C(F)(F)F)cc1)OCCCC[C@H](C)O2,n,x,x,x,74,x
COC(=O)C1=C(C)N(Cc2cccc(C(F)(F)F)c2)C(=NCc2ccc(OC)cc2)NC1c1cccc(F)c1 (centres undefined),n,x,x,x,99,x
CC(C)CNc1ncnc2c1ncn2[C@H]1CN(Cc2ccco2)C[C@@H](CO)O1,n,n,x,x,84,x
COc1ccc(CN2[C@@H]3CN(C(=O)CC(F)(F)F)c4ccccc4[C@@H]3[C@@H]2CO)cc1,x,x,x,x,n,x
O=C(N/N=C/c1ccc(OC(=O)c2ccc([N+](=O)[O-])cc2)cc1)c1cccnc1,n,n,n,n,n,n
COC(=O)C[C@@H]1C[C@H]2c3cc(NC(=O)NC4CCCCC4)ccc3O[C@H]2[C@@H](CO)O1,n,x,x,x,n,x
CC(C)c1nnc(NC(=O)CCS(=O)(=O)c2nc(-c3cccs3)cc(C(F)(F)F)n2)s1,85,n,n,n,x,x
O=C(Nc1ccc(N2CCOCC2)c(S(=O)(=O)Nc2ccccc2Cl)c1)c1ccccc1,n,n,n,n,n,n
CN1c2ccc(-c3ccccc3F)cc2[C@@H]2[C@@H](CCN2C(=O)NC2CCCCC2)[C@H]1CO,n,x,x,x,n,x
CCC(=O)/C=C1/Sc2ccccc2N1CC,x,n,n,n,x,n
O=C(CCS(=O)(=O)c1ccccc1)Nc1nc2c(s1)COc1ccccc1-2,n,n,n,n,70,n
O=C1N(Cc2ccccc2)Cc2ccccc2[C@@H]2OC(c3ccc(OCCCO)cc3)=N[C@]12Cc1ccccc1,n,x,x,x,64,x
COc1ccc(-c2csc(Nc3ccc(Oc4ccccc4)cc3)n2)cc1,77.2,n,x,x,n,x
Cc1ccccc1Cn1cnc2c(cnn2C(C)(C)C)c1=O,x,n,n,n,x,n
O=C(N[C@@H]1CC[C@H](CCNS(=O)(=O)c2cccc(Cl)c2)O[C@@H]1CO)c1ccncc1,n,x,x,x,n,x
C[C@@H]1CN([C@H](C)CO)C(=O)c2cc(C3=CCCC3)cnc2O[C@@H]1CN(C)Cc1ccc(C(=O)O)cc1,n,x,x,x,n,x
CN(C)S(=O)(=O)c1ccc(N2CCCC2)c(C(=O)NCCc2ccc(F)cc2)c1,74.6,n,n,n,n,n
CC(=O)N(Cc1ccc(F)cc1)c1cccc(C)c1C,n,n,n,x,n,n
c1cncc(-c2ccc(C3[C@@H]4CN(Cc5nccs5)C[C@H]3N4)cc2)c1 (some centres undefined),x,x,x,x,n,x
SMILES,Env fusion inh,N-glyco inh,Arr AP2 block,Rtt109 HAT inh,PAX8 inh HTS,PfHsp90 set2
O=C(CNS(=O)(=O)c1c(Cl)cccc1Cl)OCC(=O)c1ccc[nH]1,n,n,n,n,75,n
Cc1cc(NC(=O)CSc2ccc(-c3nc4cc(C)c(C)cc4[nH]3)cn2)no1,x,44,n,n,x,n
O=C(Nc1ccc([N+](=O)[O-])cc1)Nc1nc(-c2ccc(Cl)s2)cs1,u,n,x,n,105.8,n
CCN1CCN(Cc2ccc(NC(=O)c3cc(NC(=O)C(=O)c4c[nH]c5ccccc45)cc(OC)c3)cc2C(F)(F)F)CC1,n,n,n,n,95,n
CO[C@H]1CN(C)C(=O)c2cc(NC(=O)Nc3c(C)noc3C)ccc2OC[C@@H](C)N(C)C[C@@H]1C,n,x,x,x,n,x
COc1ccccc1-c1ccc2c(c1)C(C)(Cc1cccc(C#N)c1)C(=O)N2 (centres undefined),101,n,x,x,n,x
CC(=O)N(C)C[C@H]1OCc2ccccc2-c2ccccc2C(=O)N([C@@H](C)CO)C[C@@H]1C,n,x,x,x,n,x
Cc1ccc(C(=O)N/C(=C\c2ccc(-c3cccc([N+](=O)[O-])c3)o2)C(=O)NCCCN(C)C)cc1,n,n,n,n,n,n
Cc1cc2[nH]c3c(c[n+](C)c4ccccc34)c2cc1C,n,n,n,n,111,n
COc1cc(CNc2ncnc3c2ncn3[C@H]2CN(Cc3ccc(-c4ccccc4)cc3)C[C@@H](CO)O2)cc(OC)c1OC,n,n,x,x,94,x
CCC(=O)N(C)C[C@H]1Oc2cc(C#Cc3ccccc3)ccc2S(=O)(=O)N([C@@H](C)CO)C[C@H]1C,n,x,x,x,n,x
C[C@H]1CCCCO[C@H](CN(C)S(=O)(=O)c2ccc(Cl)cc2)[C@@H](C)CN([C@@H](C)CO)C(=O)c2cc(NS(=O)(=O)c3cccs3)ccc2O1,n,x,x,x,67.5,x
COc1ccc(S(=O)(=O)NNC(=O)Cc2csc(C)n2)cc1[N+](=O)[O-],n,n,n,n,n,n
COC(=O)c1ccccc1-c1ccc(C(c2c(C)[nH][nH]c2=O)c2c(C)[nH][nH]c2=O)o1,n,29,n,n,n,n
CC(C)(C)[S@](=O)N1Cc2cc(C(=O)NCCN3CCCCC3)nc(-c3cccc(-c4ccc(C#N)cc4)c3)c2[C@@H]1CCO,n,x,x,x,n,x
Cc1ccccc1S(=O)(=O)N[C@H]1CC[C@H](CCNS(=O)(=O)c2cccc(F)c2)O[C@@H]1CO,n,x,x,x,n,x
COc1cc2ccccc2cc1C(=O)N/N=C/c1cccs1,n,35,x,x,n,x
N#C/C(=C\c1ccc(N2CCCCC2)o1)C(N)=O,56.8,n,n,n,n,n

# Assay outcomes deposited in PubChem by several laboratories.
